The list is not random: actives were taken first. Their share in the collection is about 1.7%.
PGC1a acetyl inh: PGC1a acetylation modulation, inhibitor mode | AID 651687 | 350,000 compounds, 0.17% hits | U2OS PGC1a acetylation, AlphaScreen anti-acetyl-lysine; with virally co-expressed GCN5 acetyltransferase | inhibition, % at 15.6 µM;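 active means every replicate shows inhibition of at least 40%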;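 further: 0% = neutral control wells and 100% = positive control wells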
miR-122 sensor: inhibitors of miR-122 in Huh7 cells; Huh7 miR-122 Renilla luciferase sensor, 48 h; neutral wells = 0, positive control = 100; activation (reporter increase), % at 12.5 µM; 340,000 compounds, 0.3% hits;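 active means mean replicate activation score at least 90 and every replicate individually at or above 90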;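 further: higher luciferase means less miR-122 activity so hits act as miR-122 inhibitors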
CAL PDZ FP-1: blocks peptide binding to the human CAL PDZ domain; Q9HD26; purified CAL PDZ, TMR-peptide fluorescence polarization, 1 h; inhibition, % at 24.9 µM; 300,000 compounds, 0.92% hits; AID 602252;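 active means mean inhibition of at least 30% with at least half of replicates also reaching 30%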;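 further: 0% = DMSO neutral control and 100% = excess unlabeled competitor peptide PRC23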
CAL PDZ FP-2: blocks peptide binding to human CAL PDZ domain. Q9HD26. 330,000 compounds, 0.02% hits. AID 504414. inhibition, % at 20 µM. purified CAL PDZ, TMR-peptide fluorescence polarization, 1 h;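 active means highest replicate inhibition of at least 40%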;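 further: plate controls were DMSO neutral control wells for no effect and unlabeled competitor peptide control wells for full effect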
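material = purified tagged CAL PDZ domain construct (CerCALP) | buffer or medium = sodium phosphate/NaCl buffer pH 7.4 with TCEP, IgG, Thesit | reagent = TMR-labelled reporter peptide T*-PRC34 bound in PDZ groove | incubation = 1 h room-temperature incubation prior to read | measured by = fluorescence polarization (mP) | evaluation = percent inhibition from loss of millipolarization | control set = unlabelled peptide and DMSO controls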
CFTR F508del cor: CFTR F508del correction in bronchial cells. 350,000 compounds, 0.36% hits. CFBE cells, YFP halide quenching; stimulated with forskolin plus potentiator P3; % fluorescence drop versus neutral controls. activity (quench increase), % at 7.58 µM;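 active means mean added fluorescence quench of at least 8% versus neutral control, with both replicates also reaching 8%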;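 further: cells transiently co-express mutant CFTR-F508del with the halide-sensitive YFP; corrector assay measuring rescue of mutant channel to the surface after 24 h compound exposure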
ARNT TACC3 PPI: ARNT/TACC3 interaction disruption; AlphaScreen His-ARNT PAS-B/GST-TACC3 binding, luminescence; TACC3 fragment carries E629A point mutation; inhibition, % at 9.99 µM; 390,000 compounds, 0.66% hits; AID 623870;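 active means mean inhibition of replicates at least 50% and at least half of replicates each reaching 50%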;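 further: 0% = complete ARNT plus TACC3 wells and 100% = ARNT alone without TACC3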
The depositor's hits bear a star; . = no result given; + = active, no number; [ ] = another dose, or the depositor's remark.

SMILES	PGC1a acetyl inh	miR-122 sensor	CAL PDZ FP-1	CAL PDZ FP-2	CFTR F508del cor	ARNT TACC3 PPI
COC(=O)C[C@@H]1C=C[C@@H](NS(=O)(=O)c2ccc(OC)cc2)[C@H](CO)O1	6.7	.	.	.	-0.2	-34.7
O=C(C[C@@H]1CC[C@@H]2[C@H](COC[C@H](O)CN2Cc2ccc(Oc3ccccc3)cc2)O1)N1CCN(c2ccccc2)CC1	-8.5	-12.7[16.7 µM]	.	.	8.9*	5.5
Nc1nc(CN2CCN(c3ccccn3)CC2)nc(Nc2ccc(F)cc2)n1	-8.8	0.7	.	-1.3	.	14.7
Cc1cccc(NC(=O)CN2CCN(C(=O)CN3C(=O)NC4(CC(C)CC(C)(C)C4)C3=O)CC2)c1C (stereo not given)	-1.3	-6.8	-4.4	-0.1	8.8*	-3.9
Cc1nc(-n2[nH]c3c(c2=O)CCCC3)[nH]c(=O)c1Cc1ccccc1	11.5	3.7	-2.6	-0.5	.	59.3*
CN1c2ccc(-c3ccc(F)cc3)cc2[C@H]2[C@H](CCN2S(=O)(=O)c2cccc(F)c2)[C@H]1CO	10.6	143.8*[16.7 µM]	.	.	16.2*	6.1
C(=NN=Cc1c[nH]c2ccccc12)c1c[nH]c2ccccc12	9.5	-0.5	.	.	7.1	.
CC(=O)c1c(C)[nH]c(C(=O)COC(=O)c2c(-c3ccccc3)noc2C)c1C	2.1	22.4	64.2*	-0.2	1.0	-4.2
Cc1cccc(NC(=O)Nc2ccc3c(c2)C(=O)N(C)[C@H]2CC[C@@H](CC(=O)NCc4ccccc4Cl)O[C@@H]2CO3)c1	-2.9	-10.0[16.7 µM]	.	.	-0.6	9.3
Cc1nn(C)c(C)c1/C=C/C(=O)O	-14.1	-5.0	.	0.0	13.3*	2.8
C[C@@H]1CN([C@H](C)CO)C(=O)Cc2cc(NC(=O)CCC(F)(F)F)ccc2O[C@H]1CN(C)Cc1ccc(Oc2ccccc2)cc1	-3.8	10.7[16.7 µM]	.	.	-2.0	-21.0
Cc1ccc2nc(SC(C)C(=O)NC3CCCC3)[nH]c2c1 (stereo not given)	8.3	4.4	-5.3	-0.9	4.1	1.5
Cc1cc(=O)[nH]c(NN=Cc2cc(Br)ccc2O)n1	49.7*	.	-5.5	-4.0	1.1	63.8*
Cc1noc(C)c1NC(=O)N(C)C[C@H]1Oc2c(NC(=O)Nc3ccc(C(F)(F)F)cc3)cccc2C(=O)N([C@@H](C)CO)C[C@@H]1C	11.3	-4.7[16.7 µM]	.	.	2.2	1.3
C[C@@H]1CN([C@H](C)CO)C(=O)c2cc(NC(=O)Cc3cn(C)c4ccccc34)ccc2O[C@@H]1CN(C)S(=O)(=O)c1ccc(Cl)cc1	5.1	101.0*[16.7 µM]	.	.	-1.1	15.1
Cc1ccc(C)c(NC(=S)NCCN(C2CCCCC2)C2CCCC2)c1	-11.9	2.0	64.8*	-0.9	2.4	8.8
CCCc1nc2ccccc2c(=O)n1/N=C/c1ccccc1O	4.0	1.1	2.9	-3.3	.	57.4*
CN(C)c1nc(NCc2ccccc2)nc(Oc2ccc(=O)[nH]n2)n1	4.7	-3.3	40.0*	-0.5	.	-7.9
O=C(Nc1ccccc1F)N[C@@H]1CC[C@H](CCNC(=O)C2CCCCC2)O[C@@H]1CO	-30.0	-2.0[16.7 µM]	.	.	-1.8	6.3
COc1cc(C(=O)N2CCC(C(N)=O)CC2)ccc1OCc1c(C)noc1C	-0.3	4.1	6.5	-1.8	9.4*	-15.6
C[C@@H]1CN([C@H](C)CO)C(=O)c2cc(NC(=O)Nc3ccccc3)ccc2O[C@@H](C)CCCCO[C@H]1CN(C)Cc1ccncc1	1.7	-2.4[16.7 µM]	.	.	-2.4	-1.2
CSc1nc2c(c(=O)[nH]1)C(c1cccs1)C1=C(CCCC1=O)N2 (stereo not given)	-1.4	5.9	31.9*	-0.8	.	-1.8
Cc1cc(C)c(N2C(=NC(=O)CCCC(=O)O)SC3CS(=O)(=O)CC32)c(C)c1 (stereo not given)	-3.2	-0.9	40.8*	-0.3	.	0.3
O=C(NC(c1ccccc1)c1ccccc1)c1cccc(S(=O)(=O)NCc2ccccc2)c1	.	.	-1.4	-4.3	.	+
COc1ccc(Cl)cc1NC(=O)NCC1CCN(Cc2cc(C)ccc2C)CC1	4.2	-10.8	-5.2	-0.5	-7.0	3.8
SMILES	PGC1a acetyl inh	miR-122 sensor	CAL PDZ FP-1	CAL PDZ FP-2	CFTR F508del cor	ARNT TACC3 PPI
COc1ccccc1NC(=O)N[C@@H]1CC[C@H](CCn2cc(-c3ccccc3OC)nn2)O[C@@H]1CO	3.7	.	.	.	-1.3	-24.2
CC1CCN(C(=O)CSc2nnc(-c3cccnc3)n2C2CCCCC2)CC1	.	.	2.0	0.4	1.7	-6.5
Cc1cccnc1NC(=O)CNC(=O)C1CCCCC1	-1.5	-5.5	35.8*	-1.0	-2.6	.
COc1ccc(C(=O)Nc2ccccn2)cc1S(=O)(=O)N1CCOCC1	-8.6	.	-3.1	-2.5	-1.8	0.8
Cc1ccc(Cn2c(NS(=O)(=O)c3ccccc3)nc3ccccc32)cc1	7.0	106.2*	1.7	-1.1	.	1.1
CCOc1cc(C2NC(=O)NC(C)=C2C(=O)OCc2ccccc2)ccc1O (stereo not given)	.	-4.2	-4.7	-0.4	-0.1	44.5*
COCCn1c(SCc2ccc(F)cc2)nc2ccccc2c1=O	.	.	+	-0.3	-3.0	-5.5
CC(=O)/C(C#N)=C1\NC(=O)C(Cc2ccccc2C)S1 (stereo not given)	6.8	13.0	.	.	10.6*	.
CCOC(=O)c1cc(C#N)c(N2CCN(C(=O)c3cccc(C(F)(F)F)c3)CC2)nc1C(F)(F)F	.	.	65.2*	-1.8	-7.6	-2.7
COC(=O)c1ccc(C2/C(=C(\O)c3cccc(OC)c3)C(=O)C(=O)N2CCCN(C)C)cc1 (stereo not given)	.	.	-3.1	-0.6	.	58.8*
Cc1ccc(Nc2ncnc3ccccc23)cc1	13.7	-3.7	-4.4	-4.4	-1.1	.
CC(C)NC(=O)NCC[C@H]1CC[C@H](NC(=O)CCN2CCCCC2)[C@H](CO)O1	-0.1	.	.	.	0.8	2.0
OCc1ccc(O)c2ncccc12	.	.	-5.0	-0.5	.	70.7*
Cc1cccc(-n2ncc3c2CCCC3NC(=O)C2(C(N)=O)CC2)c1C (stereo not given)	.	.	0.3	-1.6	1.7	3.9
CCNC(=O)C[C@H]1C=C[C@@H](NS(=O)(=O)c2ccc(F)cc2)[C@@H](CO)O1	5.5	-1.6[16.7 µM]	.	.	-0.4	13.6
N#CC1C(=O)NC(c2ccccc2)=CC1c1ccccc1 (stereo not given)	-2.2	6.5	110.1*	-1.7	-2.8	-3.8
Cc1noc(C)c1NC(=O)Nc1ccc2c(c1)C(=O)N([C@H](C)CO)C[C@H](C)[C@H](CN(C)C(=O)c1ccccc1)OCCCC[C@H](C)O2	-3.5	-5.9[16.7 µM]	.	.	-1.7	-4.8
O=C(Cc1ccccc1)N[C@H]1C=C[C@@H](CC(=O)N2CCOCC2)O[C@H]1CO	-15.2	.	.	.	0.4	1.9
Cc1ccccc1NC(=O)c1nc(S(C)(=O)=O)ncc1Cl	-134.0	-6.2	85.8*	9.6	-5.0	-2.9
CN(C)S(=O)(=O)n1cc(/C=C(\NC(=O)c2ccccc2Cl)C(=O)NCCCn2ccnc2)c2ccccc21	-5.2	125.4*	-1.4	-2.8	-1.3	-3.0
COc1ccc(F)cc1S(=O)(=O)NC1CC(C)(C)NC(C)(C)C1	-2.5	0.7	-3.2	-0.3	.	-5.9
COc1ccc(N2CCN(CCNC(=O)c3ccc4nc5ccccc5c(=O)n4c3)CC2)cc1	7.9	.	-1.7	-0.9	0.0	22.3

Source: PubChem BioAssay (Broad Institute)
